In ChEMBL document CHEMBL4138126, “Synthesis, antiproliferative, anti-tubulin activity, and docking study of new 1,2,4-triazoles as potential combretastatin analogues” (Eur J Med Chem, 2017):

Key:
HL-60(TB) = test: Growth inhibition of human HL-60(TB) cells assessed as cell growth at 10 uM after 48 hrs by sulforhodamine B assay; format: functional; conditions: HL-60, 48 h, read-out: Activity
In short: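 Screened by the NCI in its 60-cell-line panel covering nine cancer types, including leukemia. Compounds were added at a single concentration, and the cultures were incubated for 48 h. Results are reported as percent growth inhibition.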

MOLT-4 = test: Growth inhibition of human MOLT4 cells assessed as cell growth at 10 uM after 48 hrs by sulforhodamine B assay; format: functional; conditions: MOLT-4, 48 h, read-out: Activity
In short: (§1)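 NCI 60-cell-line panel screen (nine cancer types). Compounds added at single concentration 10^-5 M, cultures incubated 48 h; growth inhibition percentages reported.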

RPMI-8226 = test: Growth inhibition of human RPMI8226 cells assessed as cell growth at 10 uM after 48 hrs by sulforhodamine B assay; format: functional; conditions: RPMI-8226, 48 h, read-out: Activity; in short: as §1
A549 = test: Growth inhibition of human A549/ATCC cells assessed as cell growth at 10 uM after 48 hrs by sulforhodamine B assay; format: functional; conditions: A549, 48 h, read-out: Activity; in short: as §1
EKVX = test: Growth inhibition of human EKVX cells assessed as cell growth at 10 uM after 48 hrs by sulforhodamine B assay; format: functional; conditions: read-out: Activity; in short: as §1
HOP-92 = test: Growth inhibition of human HOP92 cells assessed as cell growth at 10 uM after 48 hrs by sulforhodamine B assay; format: functional; conditions: HOP-92, 48 h, read-out: Activity; in short: as §1
NCI-H23 = test: Growth inhibition of human NCI-H23 cells assessed as cell growth at 10 uM after 48 hrs by sulforhodamine B assay; format: functional; conditions: NCI-H23, 48 h, read-out: Activity; in short: as §1
NCI-H460 = test: Growth inhibition of human NCI-H460 cells assessed as cell growth at 10 uM after 48 hrs by sulforhodamine B assay; format: functional; conditions: NCI-H460, 48 h, read-out: Activity; in short: as §1
NCI-H522 = test: Growth inhibition of human NCI-H522 cells assessed as cell growth at 10 uM after 48 hrs by sulforhodamine B assay; format: functional; conditions: NCI-H522, 48 h, read-out: Activity; in short: as §1
HCT-116 = test: Growth inhibition of human HCT116 cells assessed as cell growth at 10 uM after 48 hrs by sulforhodamine B assay; format: functional; conditions: HCT-116, 48 h, read-out: Activity; in short: as §1
HCT-15 = test: Growth inhibition of human HCT15 cells assessed as cell growth at 10 uM after 48 hrs by sulforhodamine B assay; format: functional; conditions: HCT-15, 48 h, read-out: Activity; in short: as §1
HT-29 = test: Growth inhibition of human HT-29 cells assessed as cell growth at 10 uM after 48 hrs by sulforhodamine B assay; format: functional; conditions: HT-29, 48 h, read-out: Activity; in short: as §1
SW-620 = test: Growth inhibition of human SW620 cells assessed as cell growth at 10 uM after 48 hrs by sulforhodamine B assay; format: functional; conditions: SW-620, 48 h, read-out: Activity
In short: (§2)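 NCI 60-cell-line panel from nine tumour types (leukaemia, lung, colon, CNS, melanoma, ovarian, renal, prostate, breast). Each compound was added at one single concentration, and cultures were incubated for 48 h. Results are reported as percent growth inhibition.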

SF-268 = test: Growth inhibition of human SF268 cells assessed as cell growth at 10 uM after 48 hrs by sulforhodamine B assay; format: functional; conditions: SF-268, 48 h, read-out: Activity; in short: as §1
SF-295 = test: Growth inhibition of human SF295 cells assessed as cell growth at 10 uM after 48 hrs by sulforhodamine B assay; format: functional; conditions: SF-295, 48 h, read-out: Activity; in short: as §1
SNB-19 = test: Growth inhibition of human SNB19 cells assessed as cell growth at 10 uM after 48 hrs by sulforhodamine B assay; format: functional; conditions: SNB-19, 48 h, read-out: Activity; in short: as §2
U-251 = test: Growth inhibition of human U251 cells assessed as cell growth at 10 uM after 48 hrs by sulforhodamine B assay; format: functional; conditions: U-251, 48 h, read-out: Activity; in short: as §2
Malme-3M = test: Growth inhibition of human MALME-3M cells assessed as cell growth at 10 uM after 48 hrs by sulforhodamine B assay; format: functional; conditions: read-out: Activity; in short: as §1
M14 = test: Growth inhibition of human M14 cells assessed as cell growth at 10 uM after 48 hrs by sulforhodamine B assay; format: functional; conditions: M14, 48 h, read-out: Activity; in short: as §1
SK-MEL-2 = test: Growth inhibition of human SK-MEL-2 cells assessed as cell growth at 10 uM after 48 hrs by sulforhodamine B assay; format: functional; conditions: SK-MEL-2, 48 h, read-out: Activity; in short: as §1
OVCAR-4 = test: Growth inhibition of human OVCAR4 cells assessed as cell growth at 10 uM after 48 hrs by sulforhodamine B assay; format: functional; conditions: OVCAR-4, 48 h, read-out: Activity; in short: as §1
OVCAR-8 = test: Growth inhibition of human OVCAR8 cells assessed as cell growth at 10 uM after 48 hrs by sulforhodamine B assay; format: functional; conditions: OVCAR-8, 48 h, read-out: Activity; in short: as §1
SK-OV-3 = test: Growth inhibition of human SKOV3 cells assessed as cell growth at 10 uM after 48 hrs by sulforhodamine B assay; format: functional; conditions: SK-OV-3, 48 h, read-out: Activity; in short: as §1
ACHN = test: Growth inhibition of human ACHN cells assessed as cell growth at 10 uM after 48 hrs by sulforhodamine B assay; format: functional; conditions: read-out: Activity; in short: as §1
RXF 393 = test: Growth inhibition of human RXF393 cells assessed as cell growth at 10 uM after 48 hrs by sulforhodamine B assay; format: functional; conditions: RXF 393, 48 h, read-out: Activity; in short: as §1
TK-10 = test: Growth inhibition of human TK10 cells assessed as cell growth at 10 uM after 48 hrs by sulforhodamine B assay; format: functional; conditions: TK-10, 48 h, read-out: Activity; in short: as §2
UO-31 = test: Growth inhibition of human UO31 cells assessed as cell growth at 10 uM after 48 hrs by sulforhodamine B assay; format: functional; conditions: UO-31, 48 h, read-out: Activity; in short: as §2
DU-145 = test: Growth inhibition of human DU145 cells assessed as cell growth at 10 uM after 48 hrs by sulforhodamine B assay; format: functional; conditions: DU-145, 48 h, read-out: Activity; in short: as §1
MCF7 = test: Growth inhibition of human MCF7 cells assessed as cell growth at 10 uM after 48 hrs by sulforhodamine B assay; format: functional; conditions: MCF7, 48 h, read-out: Activity; in short: as §1
BT-549 = test: Growth inhibition of human BT549 cells assessed as cell growth at 10 uM after 48 hrs by sulforhodamine B assay; format: functional; conditions: BT-549, 48 h, read-out: Activity; in short: as §1
HepG2 = test: Cytotoxicity in human HepG2 cells assessed as reduction in cell viability incubated for 48 hrs by MTT assay; format: functional, cell-based; conditions: HepG2, 48 h
In short: (§3)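 HepG2 and HL60 (ATCC) grown in DMEM with 10% FBS, 2 mM L-glutamine, penicillin/streptomycin, amphotericin B at 37 °C, 5% CO2. Samples dissolved in DMSO, diluted thousandfold in assay. Cells seeded in serum-free medium, treated with serial concentrations 48 h; MTT 4 h, formazan dissolved in acidified isopropanol, A570. Triplicates averaged; viability relative to untreated/vehicle control.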

HL-60 = test: Cytotoxicity in human HL60 cells assessed as reduction in cell viability incubated for 48 hrs by MTT assay; format: functional, cell-based; conditions: HL-60, 48 h; in short: as §3

## CCOc1ccc(-n2nc(C(=O)Nc3ccccc3OC)nc2-c2cc(OC)c(OC)c(OC)c2)cc1
HL-60(TB)
  growth at 10 µM: 73.2%
MOLT-4
  growth at 10 µM: 76.5%
RPMI-8226
  growth at 10 µM: 68.2%
A549
  growth at 10 µM: 77.3%
EKVX
  growth at 10 µM: 76.3%
HOP-92
  growth at 10 µM: 86.8%
NCI-H23
  growth at 10 µM: 97.8%
NCI-H460
  growth at 10 µM: 83.4%
NCI-H522
  growth at 10 µM: 69.2%
HCT-116
  growth at 10 µM: 72.7%
HCT-15
  growth at 10 µM: 80.8%
HT-29
  growth at 10 µM: 74%
SW-620
  growth at 10 µM: 100%
SF-268
  growth at 10 µM: 89.2%
SF-295
  growth at 10 µM: 84.8%
SNB-19
  growth at 10 µM: 88.5%
U-251
  growth at 10 µM: 94%
Malme-3M
  growth at 10 µM: 99.8%
M14
  growth at 10 µM: 92.8%
SK-MEL-2
  growth at 10 µM: 81.9%
OVCAR-4
  growth at 10 µM: 72.9%
OVCAR-8
  growth at 10 µM: 90.3%
SK-OV-3
  growth at 10 µM: 88.8%
ACHN
  growth at 10 µM: 79.3%
RXF 393
  growth at 10 µM: 88.4%
TK-10
  growth at 10 µM: 89.2%
UO-31
  growth at 10 µM: 59.6%
DU-145
  growth at 10 µM: 95.6%
MCF7
  growth at 10 µM: 77.4%
BT-549
  growth at 10 µM: 77.6%

## CCOc1ccc(-n2nc(C(=O)Nc3cccc(OC)c3)nc2-c2cc(OC)c(OC)c(OC)c2)cc1
HepG2
  IC50: 36.8 µM
HL-60
  IC50: 16.6 µM
HL-60(TB)
  growth at 10 µM: 87.5%
MOLT-4
  growth at 10 µM: 62.5%
RPMI-8226
  growth at 10 µM: 27.9%
A549
  growth at 10 µM: 68.2%
EKVX
  growth at 10 µM: 77.7%
HOP-92
  growth at 10 µM: 67.2%
NCI-H23
  growth at 10 µM: 85.9%
NCI-H460
  growth at 10 µM: 79.3%
NCI-H522
  growth at 10 µM: 57.9%
HCT-116
  growth at 10 µM: 67.3%
HCT-15
  growth at 10 µM: 74.3%
HT-29
  growth at 10 µM: 78.3%
SW-620
  growth at 10 µM: 99.7%
SF-268
  growth at 10 µM: 80.7%
SF-295
  growth at 10 µM: 68.5%
SNB-19
  growth at 10 µM: 83.9%
U-251
  growth at 10 µM: 78.5%
Malme-3M
  growth at 10 µM: 91.7%
M14
  growth at 10 µM: 83.7%
SK-MEL-2
  growth at 10 µM: 86.9%
OVCAR-4
  growth at 10 µM: 75.1%
OVCAR-8
  growth at 10 µM: 53.1%
SK-OV-3
  growth at 10 µM: 96.5%
ACHN
  growth at 10 µM: 77.9%
RXF 393
  growth at 10 µM: 90.2%
TK-10
  growth at 10 µM: 93.6%
UO-31
  growth at 10 µM: 50.9%
DU-145
  growth at 10 µM: 94.8%
MCF7
  growth at 10 µM: 83.5%
BT-549
  growth at 10 µM: 72.3%

## COc1cccc(-n2nc(C(=O)NCc3ccccc3OC)nc2-c2cc(OC)c(OC)c(OC)c2)c1
HepG2
  IC50: 1.67 µM
HL-60
  IC50: > 100 µM
HL-60(TB)
  growth at 10 µM: 103%
MOLT-4
  growth at 10 µM: 103%
RPMI-8226
  growth at 10 µM: 100%
A549
  growth at 10 µM: 92.8%
EKVX
  growth at 10 µM: 91.1%
HOP-92
  growth at 10 µM: 108%
NCI-H23
  growth at 10 µM: 90.7%
NCI-H460
  growth at 10 µM: 111%
NCI-H522
  growth at 10 µM: 60.5%
HCT-116
  growth at 10 µM: 102%
HCT-15
  growth at 10 µM: 96.8%
HT-29
  growth at 10 µM: 81.3%
SW-620
  growth at 10 µM: 111%
SF-268
  growth at 10 µM: 95.5%
SF-295
  growth at 10 µM: 95.1%
SNB-19
  growth at 10 µM: 100%
U-251
  growth at 10 µM: 97.1%
Malme-3M
  growth at 10 µM: 99.7%
M14
  growth at 10 µM: 99.8%
SK-MEL-2
  growth at 10 µM: 77.8%
OVCAR-4
  growth at 10 µM: 90.8%
OVCAR-8
  growth at 10 µM: 103%
SK-OV-3
  growth at 10 µM: 96.7%
ACHN
  growth at 10 µM: 106%
RXF 393
  growth at 10 µM: 107%
TK-10
  growth at 10 µM: 81%
UO-31
  growth at 10 µM: 59.1%
DU-145
  growth at 10 µM: 106%
MCF7
  growth at 10 µM: 98.7%
BT-549
  growth at 10 µM: 103%
